From PubChem BioAssay
A selection: hits, their analogues and other compounds. The true share with any hit is near 2.4%.
SIAE primary = human SIAE inhibition, primary screen; Q9HAT2; SIAE FP-Rh probe binding, fluorescence polarization; inhibition, % at 9.66 µM; 370,000 compounds, 0.69% hits; AID 1053197;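 active = inhibition above a cutoff: mean of compounds within the control limits plus 3 SD of those, cut at about 17% in these data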;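 note: 0% = plate median of compound wells and 100% = probe without SIAE protein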
PAD4 inh = blocks human protein arginine deiminase 4; recombinant PAD4, RCA probe fluorescence polarization; inhibition, % at 6.36 µM; 330,000 compounds, 0.41% hits;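 active = percent inhibition above a cutoff equal to the mean of all tested compounds plus 3 SD, cut at about 15% in these data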;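 note: 0% = PAD4 with RCA probe and DMSO and 100% = probe without PAD4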
Apaf1 inhib = inhibitors of human Apaf-1 apoptosome | reconstituted apoptosome caspase-3 activity, DEVD-Rh110 fluorescence | inhibition, % at 20 µM | 330,000 compounds, 0.71% hits; active = inhibition of at least 40% at 20 µM;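 note: plate controls were DMSO wells for no effect and DEVD-CHO caspase inhibitor wells for full effect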
Target sequence (O14727 whole entry, looked up): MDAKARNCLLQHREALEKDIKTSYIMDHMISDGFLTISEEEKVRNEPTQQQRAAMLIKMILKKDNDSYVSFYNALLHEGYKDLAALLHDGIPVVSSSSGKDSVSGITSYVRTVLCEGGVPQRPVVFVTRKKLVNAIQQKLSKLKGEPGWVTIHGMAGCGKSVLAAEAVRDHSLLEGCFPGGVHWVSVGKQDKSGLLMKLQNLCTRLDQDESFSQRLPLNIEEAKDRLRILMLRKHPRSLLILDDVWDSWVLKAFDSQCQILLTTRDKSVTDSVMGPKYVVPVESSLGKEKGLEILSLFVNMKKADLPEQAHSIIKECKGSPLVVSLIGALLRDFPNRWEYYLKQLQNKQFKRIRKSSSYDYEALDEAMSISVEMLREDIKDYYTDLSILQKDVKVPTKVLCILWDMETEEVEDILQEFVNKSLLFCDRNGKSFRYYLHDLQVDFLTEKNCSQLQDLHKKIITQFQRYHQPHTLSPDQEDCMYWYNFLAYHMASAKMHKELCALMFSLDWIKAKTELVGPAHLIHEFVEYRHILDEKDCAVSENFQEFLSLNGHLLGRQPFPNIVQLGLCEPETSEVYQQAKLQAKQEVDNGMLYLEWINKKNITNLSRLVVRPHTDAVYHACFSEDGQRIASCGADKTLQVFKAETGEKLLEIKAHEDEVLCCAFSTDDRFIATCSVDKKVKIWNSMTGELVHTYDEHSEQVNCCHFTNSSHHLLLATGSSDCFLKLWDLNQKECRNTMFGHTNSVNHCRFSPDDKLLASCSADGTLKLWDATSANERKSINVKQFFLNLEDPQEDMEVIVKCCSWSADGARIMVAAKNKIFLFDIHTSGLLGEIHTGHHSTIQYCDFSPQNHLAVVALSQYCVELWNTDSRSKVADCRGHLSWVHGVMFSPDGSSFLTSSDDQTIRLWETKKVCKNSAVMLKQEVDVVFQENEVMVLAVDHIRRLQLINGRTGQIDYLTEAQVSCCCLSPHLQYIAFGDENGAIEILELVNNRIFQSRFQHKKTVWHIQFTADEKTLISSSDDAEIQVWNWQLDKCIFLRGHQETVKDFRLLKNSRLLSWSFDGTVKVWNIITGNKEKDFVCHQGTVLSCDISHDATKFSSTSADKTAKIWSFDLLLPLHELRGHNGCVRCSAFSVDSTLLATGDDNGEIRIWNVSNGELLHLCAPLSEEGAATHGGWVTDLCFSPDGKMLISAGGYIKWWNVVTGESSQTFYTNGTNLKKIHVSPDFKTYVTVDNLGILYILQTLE
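Assay system – apoptosome proteins · Medium – Hepes buffer, pH 7.5 · Also added – cytochrome c with DEVD-Rh110 · Timing – 30 min compound preincubation, 50 min activation, room temperature · Detection – Rh110 fluorescence, excitation 480 nm, emission 540 nm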
TDP2 inh = TDP2 (human) inhibition, absorbance primary screen; O95551; recombinant TDP2, T5PNP hydrolysis, p-nitrophenol absorbance 415 nm; inhibition, % at 12.8 µM; 370,000 compounds, 0.34% hits;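 active = inhibition above the mean of all tested compounds plus 3 SD, set per campaign, cut at about 25% in these data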;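 note: 0% = DMSO with enzyme and 100% = buffer with substrate but no TDP2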
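test system = human TDP2 enzyme | input = TDP2 enzyme at 120 nM final | medium = 50 mM Tris-HCl pH 7.5 with Mg2+, KCl, DTT, BSA | also added = T5PNP substrate, 5 mM | times = 2 h at 37 °C | technique = epi absorbance | benchmarks = high control without enzyme, low control DMSO plus TDP2 | replication = each compound tested once, singlicate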
GSTO1 counter = blocks human GSTO1 in RBBP9 counter-screen; 300,000 compounds, 1.1% hits; inhibition, % at 5.96 µM; P78417; AID 1974; recombinant GSTO1, activity-based probe fluorescence polarization;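 active = inhibition above the campaign mean inhibition plus 3 SD, cut at about 35% in these data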;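 note: 0% = GSTO1-1 with DMSO and 100% = wells lacking GSTO1-1 enzyme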
TCR CD3 inh = inhibitors of human TCR-CD3 interaction | TAMRA-labeled TCR probe fluorescence, biochemical | inhibition, % at 9.4 µM | 360,000 compounds, 0.37% hits; in the data active = inhibition above about 19%;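 note: recombinant mutant TCR 2C K166C tagged with TAMRA read by polarization; 0% = receptor in buffer alone and 100% = receptor with positive control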
GSTO1 confirm = confirmation of human GSTO1 inhibitors; recombinant GSTO1, probe fluorescence polarization; shares compounds with GSTO1 counter; 2,400 compounds, 54% hits; AID 2176; inhibition, % at 5.96 µM;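 active = inhibition above the primary screen's cutoff, its mean inhibition plus 3 SD, cut at about 35% in these data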;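 note: loss of polarization as inhibitors block binding of rhodamine sulfonate ester activity probe; 0% = GSTO1 with DMSO and 100% = wells lacking GSTO1 enzyme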
PAD4 FP conf = PAD4 (human) inhibition, confirmed; shares compounds with PAD4 inh; recombinant PAD4, RCA probe fluorescence polarization; inhibition, % at 6.36 µM; 1,200 compounds, 28% hits;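 active = mean inhibition across replicates above the hit cutoff set by the earlier primary screen, cut at about 15% in these data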;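 note: inhibitors block active-site labeling by the probe so polarization falls; 0% = PAD4 with probe and DMSO and 100% = probe without PAD4 enzyme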
SIAE confirm = confirmation of human SIAE inhibitors | shares compounds with SIAE primary | SIAE FP-Rh activity-based probe, fluorescence polarization | inhibition, % at 9.66 µM | 2,300 compounds, 13% hits | AID 1117263;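 active = mean inhibition of the replicates above the hit cutoff set in the primary screen, cut at about 17% in these data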;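 note: 0% = SIAE with DMSO and probe and 100% = probe without SIAE; inhibitors lower polarization as more probe stays unbound to SIAE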
Numbers without * were called inactive; · = no result given.

SMILES	SIAE primary	PAD4 inh	Apaf1 inhib	TDP2 inh	GSTO1 counter	TCR CD3 inh	PAD4 FP conf	others
COC(=O)c1cnn(-c2ccccc2)c1C(OC)OC	-0.8	17.9*	-14.1	1.3	-1.0	10.3	2.3
CCOc1ccc(NC(=O)c2cccc(NC3=NC4CS(=O)(=O)CC4S3)c2)cc1 (stereo not drawn)	2.3	2.0	0.2	-16.9	8.0	-10.6	·
CCNC(=O)/C(=C/c1cccc([N+](=O)[O-])c1)NC(=O)c1ccc(C)cc1	-0.3	-5.9	2.4	11.8	23.5	7.3	·
O=C(CN1CCCC1)Nc1cc(C(F)(F)F)ccc1Cl	0.0	4.5	-0.7	2.3	-1.2	-0.9	·
Cc1cc(=O)[nH]c(NN)n1	0.3	15.8*	-20.1	-4.2	-0.3	6.8	7.3
COc1ccccc1CNCc1ccc(OC)c2ccccc12	-5.1	-3.7	-1.9	9.3	1.4	-2.0	·
Cc1ccc(N(CC(=O)Nc2ccc(C)cn2)S(=O)(=O)c2c(C)nn(C)c2C)cc1	-5.3	49.0*	9.4	-1.2	36.1*	5.0	-6.2
CC(NC(=O)c1c(O)c2ccccc2[nH]c1=O)c1ccccc1 (stereo not drawn)	-2.4	16.3*	0.9	1.6	3.2	-2.8	4.7
Cc1ccc(C(=O)Nc2nc3ccccc3c(=O)s2)cc1	0.8	15.0*	-9.9	5.9	7.4	-1.8	-4.0
Cc1ccc(Cl)cc1-c1ccc(C=Nc2ccc(N3CCOCC3)cc2)o1	3.3	6.5	11.3	23.4	1.5	5.3	·
COc1cccc(NC(=O)CSc2nnc(-c3ccco3)c(-c3ccco3)n2)c1	20.0*	3.8	23.9	8.8	50.2*	19.7*	·	GSTO1 confirm=15.6;SIAE confirm=3.7
Oc1ccc(CCNc2c3ccccc3nc3ccccc23)cc1O	19.4*	0.6	-3.9	-0.9	47.8*	21.0*	·	GSTO1 confirm=4.7;SIAE confirm=28.7*
Cc1cc(C)c2c(=O)cc(C(F)(F)F)oc2n1	5.1	0.9	-7.6	-12.0	11.8	3.6	·
CCOc1ccc(NC(=O)CSc2nncc(=O)n2N)cc1	6.6	15.2*	9.1	0.4	18.5	-1.8	6.8
C=CCOC(=O)C(C#N)c1nc2ccccc2nc1N1CCN(Cc2ccc3c(c2)OCO3)CC1 (stereo not drawn)	-6.5	-0.4	21.1	-10.2	-2.5	-5.3	·
CCC(CC)NC(=O)Nc1cccc(C)c1C	3.0	0.8	-3.4	2.4	5.2	-0.9	·
COc1ccccc1CCNC(=O)CCn1c(=O)oc2ccccc21	-3.8	-0.7	12.0	2.9	-0.2	4.0	·
CCCCCNC(=O)c1cc(S(=O)(=O)N2CCCCC2)ccc1F	2.7	0.2	0.2	-12.6	10.2	5.6	·
CCOc1cccc(CNc2ccc(O)cc2)c1OCc1ccc(Cl)cc1	28.9*	-11.3	31.8	3.2	75.5*	15.7	·	GSTO1 confirm=4.3;SIAE confirm=8.1
COc1cccc(CNc2ccc(N3CCCCC3)cc2)c1OC	10.4	-1.5	22.6	13.9	-1.4	-4.9	·
O=[N+]([O-])c1cccc(C(=Nc2ccccc2)NO)c1	6.4	-2.3	3.5	-3.4	-1.5	2.0	·
COc1ccc2[nH]c(=O)cc(C(=O)O)c2c1	7.3	-4.0	-13.1	11.3	25.1	4.5	·
CCn1nc([N+](=O)[O-])c(C(C#N)c2nc3cc(C(F)(F)F)ccc3s2)c(Cl)c1=O (stereo not drawn)	22.7*	14.1	6.7	22.0	50.7*	0.8	·	GSTO1 confirm=50.9*;SIAE confirm=18.2*
O=[N+]([O-])c1cc([N+](=O)[O-])c2c(=Nc3ccccc3)n(-c3ccccc3)n(O)c2c1	25.0*	1.1	25.1	-10.0	45.6*	26.4*	·	GSTO1 confirm=62.6*;SIAE confirm=10.9
Cc1c(P(=O)(c2ccccc2)c2ccccc2)c2ccccc2n1C	12.8	·	·	7.8	·	3.8	·
SMILES	SIAE primary	PAD4 inh	Apaf1 inhib	TDP2 inh	GSTO1 counter	TCR CD3 inh	PAD4 FP conf	others
COc1ccc(N2CCN(c3ccc(NC(=O)/C=C\C(=O)O)cc3)CC2)cc1	17.8*	30.3*	-1.6	4.4	74.0*	11.5	·	GSTO1 confirm=3.5;SIAE confirm=4.2
O=C(Nc1nc2ccccc2[nH]1)C1CC1	-4.5	-2.2	0.0	6.3	-6.2	-3.5	·
Cc1cc(C)c(C)c(S(=O)(=O)N2CCC(C(=O)N3CCCC3)CC2)c1C	6.4	57.7*	-3.8	1.8	·	-0.8	-8.2
COc1ccccc1C(=O)COC(=O)Cc1c[nH]c2ccccc12	9.3	-1.8	3.4	-0.1	3.8	-2.0	·
C[C@H](O)[C@@H]1C(=O)N2CCc3c([nH]c4ccccc34)[C@@H]2C[C@@H]1N(C)Cc1ccc(Cl)cc1	2.1	·	·	-8.8	·	-3.8	·
FC(F)(F)c1cnc(NNC(=S)Nc2ccccc2Cl)c(Cl)c1	6.6	2.6	-1.5	8.2	2.2	-3.2	·
CC(=O)Nc1ccc(SCC(=O)c2ccc(Br)s2)cc1	3.6	34.6*	3.7	5.9	11.6	2.9	12.0
Cc1ccc(CNc2oc(COc3ccccc3Cl)nc2C#N)cc1	1.2	-4.0	23.7	-5.0	7.5	2.6	·
COc1ccccc1N(O)C1CC(=O)N(c2ccc(Br)cc2)C1=O (stereo not drawn)	20.1*	-6.9	14.7	15.8	51.0*	-0.5	·	GSTO1 confirm=11.6;SIAE confirm=9.1
CCN(CC)c1nc(N)nc(NS(=O)(=O)c2ccc(Cl)cc2)n1	15.0	27.0*	0.6	2.7	7.1	8.7	3.8
COc1cccc(C2C(C(=O)Nc3ccccc3)=C(C)N=c3s/c(=C/c4ccc(OCC(=O)O)cc4)c(=O)n32)c1 (stereo not drawn)	-26.8	19.0*	26.5	8.3	-9.6	10.8	2.7
COc1cc(C(C[N+](=O)[O-])c2c(C)cc3ccccn23)ccc1O (stereo not drawn)	18.8*	60.0*	9.8	-1.2	39.5*	6.6	-2.8	GSTO1 confirm=7.1;SIAE confirm=6.1
CS(=O)(=O)N(CC(=O)N1CCOCC1)Cc1ccccc1	-1.4	1.8	-9.3	7.0	-4.2	-7.3	·
CCOC(=O)C(C)(C)N(Cc1cccc(C)c1)S(=O)(=O)c1cccc([N+](=O)[O-])c1	2.5	-0.5	10.9	9.8	2.8	2.0	·
O=C(N/N=C/c1ccc(O)c(Br)c1)c1cc2c(ccc3ccccc32)o1	1.1	·	29.9	-12.7	·	-12.3	·
CN(C(=S)Nc1ccc(Oc2ccccc2)cc1)c1ccc(O)cc1	20.8*	25.4*	·	7.2	79.1*	1.7	-0.1	GSTO1 confirm=2.4;SIAE confirm=-2.5
COc1ccccc1N(CC(O)COc1ccccc1C)S(=O)(=O)c1ccccc1 (stereo not drawn)	3.0	-1.7	10.6	-8.4	-2.9	6.6	·
